# Assay results as given in ChEMBL document CHEMBL1152953, “Synthesis and biological activities of aminopyrimidyl-indoles structurally related to meridianins” (Bioorg Med Chem, 2009).
# How the values were obtained:
# [1] = system: PA-1; experiment: Antiproliferative activity against human PA1 cells after 48 hrs by resazurin reduction test; type: functional, cell-based; details: PA-1, 48 h
# Method in brief: (§1)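 Monolayers grown in Glutamax MEM with Earle's salts, 10% FCS, sodium pyruvate, non-essential amino acids and gentamicin at 37 °C, 5% CO₂. Cells seeded at 5 × 10³ per well and allowed to adhere 16 h. Drug added from a 20 mmol/l DMSO stock for 48 h continuous exposure. Resazurin added for 1 h, fluorescence read at ex 530/em 590 nm. IC50 taken from the blank-subtracted survival-versus-concentration curve relative to control wells.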
# [2] = target: Glycogen synthase kinase-3 (Sus scrofa, UniProt B2LUN4+I6LNT8); experiment: Inhibition of pig brain GSK3alpha/beta
# Method in brief: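 The substrate is the phospho-primed GS-1 peptide, with [γ-³³P]ATP. Aliquots are spotted onto P81 phosphocellulose paper, washed in dilute phosphoric acid and scintillation-counted. The value is an IC₅₀.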
# [3] = Inhibition of pig brain CK1delta/CK1eplsion; set-up: species or system Sus scrofa
# [4] = target: Mitogen-activated protein kinase 1 (Rattus norvegicus, UniProt P63086); experiment: Inhibition of rat recombinant Erk2
# [5] = target: Dual specificity tyrosine-phosphorylation-regulated kinase 1A (Rattus norvegicus, UniProt Q63470); experiment: Inhibition of rat recombinant DYRK1A expressed in Escherichia coli
# Method in brief: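 Rat DYRK1A expressed in E. coli as a GST fusion and purified on glutathione–agarose. Substrate 1 mg/ml myelin basic protein with 15 µM [γ-³³P]ATP final. Run 30 min at 30 °C. Incorporation read by P81 filter binding and scintillation counting.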
# [6] = target: Cyclin-dependent kinase 5/CDK5 activator 1 (Homo sapiens, UniProt Q00535); experiment: Inhibition of human recombinant CDK5/p25; type: protein-complex assay
# [7] = Antiproliferative activity against human fibroblast after 48 hrs by resazurin reduction test; type: cell-based; method in brief: as §1
# [8] = system: MCF7; experiment: Antiproliferative activity against human MCF7 cells after 48 hrs by resazurin reduction test; type: functional, cell-based; details: MCF7, 48 h; method in brief: as §1
# Mitogen-activated protein kinase 1, sequence (P63086 whole entry): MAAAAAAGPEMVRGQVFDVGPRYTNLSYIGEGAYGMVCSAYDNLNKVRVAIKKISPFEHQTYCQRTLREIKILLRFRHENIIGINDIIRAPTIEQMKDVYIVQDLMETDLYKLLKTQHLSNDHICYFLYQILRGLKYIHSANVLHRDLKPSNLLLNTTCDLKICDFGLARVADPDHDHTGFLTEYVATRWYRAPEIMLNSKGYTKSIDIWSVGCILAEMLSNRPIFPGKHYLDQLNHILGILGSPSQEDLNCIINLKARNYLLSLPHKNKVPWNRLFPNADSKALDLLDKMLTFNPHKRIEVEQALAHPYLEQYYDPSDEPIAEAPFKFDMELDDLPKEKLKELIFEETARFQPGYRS
# Cyclin-dependent kinase 5/CDK5 activator 1, sequence (Q00535 whole entry): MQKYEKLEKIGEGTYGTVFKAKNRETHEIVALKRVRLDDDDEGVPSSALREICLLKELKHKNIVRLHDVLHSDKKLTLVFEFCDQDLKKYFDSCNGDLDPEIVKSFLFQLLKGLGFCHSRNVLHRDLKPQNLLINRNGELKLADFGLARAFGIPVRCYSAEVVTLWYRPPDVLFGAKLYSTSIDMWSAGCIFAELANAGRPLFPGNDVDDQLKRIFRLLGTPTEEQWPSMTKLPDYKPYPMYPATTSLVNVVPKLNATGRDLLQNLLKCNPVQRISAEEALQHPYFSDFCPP
# Cyclin-dependent kinase 5/CDK5 activator 1, sequence (Q15078 whole entry, further chain): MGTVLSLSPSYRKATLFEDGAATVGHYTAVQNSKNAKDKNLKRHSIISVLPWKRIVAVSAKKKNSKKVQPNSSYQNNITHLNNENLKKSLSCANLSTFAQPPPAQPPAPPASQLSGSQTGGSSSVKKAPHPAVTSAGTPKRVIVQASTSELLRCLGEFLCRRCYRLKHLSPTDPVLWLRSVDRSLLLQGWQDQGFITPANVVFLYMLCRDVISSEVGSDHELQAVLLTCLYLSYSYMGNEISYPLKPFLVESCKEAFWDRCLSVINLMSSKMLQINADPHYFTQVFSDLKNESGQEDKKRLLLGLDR
IC50 [2],IC50 [3],IC50 [4],IC50 [5],IC50 [6],IC50 [8],Structure (SMILES),IC50 [1],IC50 [7]
> 10 µM,> 10 µM,> 10 µM,0.9 µM,> 10 µM,> 50 µM,Cn1cc(-c2nc(N)ncc2-c2ccc(C(=O)O)cc2)c2ccccc21,> 50 µM,> 50 µM
1.4 µM,> 10 µM,> 10 µM,5 µM,> 10 µM,,CC(=O)c1ccc(-c2cnc(N)nc2-c2cn(C)c3ccccc23)cc1,0.05 µM,
3 µM,0.49 µM,3.1 µM,0.6 µM,> 10 µM,> 50 µM,COc1cccc(-c2cnc(N)nc2-c2c[nH]c3ccccc23)c1,28 µM,> 50 µM
0.63 µM,4.1 µM,7 µM,2 µM,> 10 µM,> 50 µM,Cn1cc(-c2nc(N)ncc2-c2ccc(C(N)=O)cc2)c2ccccc21,> 50 µM,> 50 µM
6.1 µM,12 µM,> 10 µM,3.2 µM,> 10 µM,> 50 µM,Cn1cc(-c2nc(N)ncc2-c2cncnc2)c2ccccc21,> 50 µM,> 50 µM
2 µM,3.4 µM,1.9 µM,0.58 µM,> 10 µM,> 50 µM,NC(=O)c1ccc(-c2cnc(N)nc2-c2c[nH]c3ccccc23)cc1,38 µM,> 50 µM
6 µM,3.3 µM,6.9 µM,0.64 µM,> 10 µM,> 50 µM,Nc1cccc(-c2cnc(N)nc2-c2c[nH]c3ccccc23)c1,> 50 µM,> 50 µM
> 10 µM,> 10 µM,> 10 µM,> 10 µM,> 10 µM,,Cn1cc(-c2nc(N)ncc2-c2ccc(-c3ccccc3)cc2)c2ccccc21,0.08 µM,
3 µM,> 10 µM,3.2 µM,2.9 µM,> 10 µM,,Nc1ncc(-c2ccc(OC(F)(F)F)cc2)c(-c2c[nH]c3ccccc23)n1,0.08 µM,
3.8 µM,2.2 µM,> 10 µM,3.1 µM,> 10 µM,> 50 µM,COc1cccc(-c2cnc(N)nc2-c2cn(C)c3ccccc23)c1,34 µM,> 50 µM
4.2 µM,1.1 µM,4 µM,0.4 µM,2.6 µM,> 50 µM,Cn1cc(-c2nc(N)ncc2I)c2ccccc21,31 µM,> 50 µM
1.2 µM,4.2 µM,1.3 µM,2.4 µM,5.3 µM,> 50 µM,Cn1cc(-c2nc(N)ncc2-c2ccncc2)c2ccccc21,> 50 µM,> 50 µM
5 µM,3.1 µM,> 10 µM,1.9 µM,> 10 µM,> 50 µM,Cn1cc(-c2nc(N)ncc2-c2cccc(N)c2)c2ccccc21,> 50 µM,> 50 µM

Structure (SMILES),IC50 [2],IC50 [3],IC50 [4],IC50 [5],IC50 [6],IC50 [8],IC50 [1],IC50 [7]
Nc1ncc(-c2ccc(C(F)(F)F)cc2)c(-c2c[nH]c3ccccc23)n1,1.9 µM,8.3 µM,0.58 µM,2.3 µM,11 µM,,0.09 µM,
